Data on two compounds can be found in ChEMBL document CHEMBL1151917, “Dysideamine, a new sesquiterpene aminoquinone, protects hippocampal neuronal cells against iodoacetic acid-induced cell death” (Bioorg Med Chem, 2009).

Calls of active or inactive are those of the source. The calls are words filed in the database; no cut-off is given here.

Data set [1] concerns HT-22. The data set can be described thus: Neuroprotective activity against iodoacetic acid-induced cell death in mouse HT22 cells assessed as survival at 10 uM treated 2 hrs after iodoacetic acid challenge measured after 20 hrs by MTT colorimetric assay. The following applies: read-out: Survival. Type of data set: functional. The procedure, abridged:
(§1)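 HT22 cells in DMEM/10% FBS, 5 × 10^3 cells/well, held 24 h at 37 °C under 5% CO2. Switched to DMEM/7.5% FBS with 20 µM iodoacetic acid for 2 h. Medium then replaced with fresh DMEM/10% FBS and compound added in EtOH. After a further 20 h, viability was read by MTT. Mean ± SEM, n = 3.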
(Formazan colour is commonly taken as a measure of viable cells.)

Data set [2] has as its system HT-22. The data set can be described thus: Neuroprotective activity against iodoacetic acid-induced cell death in mouse HT22 cells assessed as survival treated 2 hrs after iodoacetic acid challenge measured after 20 hrs by MTT colorimetric assay. Type of data set: functional, cell-based. The method, boiled down: as §1
The test system of data set [3] is HT-22. Kind of data set: Neuroprotective activity against iodoacetic acid-induced intracellular ATP depletion in mouse HT22 cells assessed as recovery of ATP treated 2 hrs after iodoacetic acid challenge after 4 to 8 hrs. It is filed as functional, cell-based. The method, boiled down: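 HT22 cells at 5 × 10^3 cells/well were exposed to […] for 2 h in DMEM/7.5% FBS. They were then moved to normal growth medium, with or without compound, for the indicated times. Intracellular ATP was read by CellTiter-Glo luminescence. Mean ± SEM, n = 3.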

Data set [4] deals with HT-22. The data set can be described thus: Neuroprotective activity in mouse HT22 cells assessed as inhibition of iodoacetic acid-induced intracellular ROS production at 10 uM treated 2 hrs after iodoacetic acid challenge. Type of data set: functional, cell-based. The procedure, abridged: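 HT22 cells at 5 × 10^4 cells/well were cultured 24 h, then given 20 µM iodoacetic acid in DMEM/7.5% FBS for 2 h. Cells went to normal growth medium with compound (10 µM) in EtOH. At the indicated times they were washed and loaded with 10 µM DCFH-DA in serum-free medium for 20 min in the dark. After a second wash, fluorescence was read at ex 485/em 530 nm.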

For data set [5], the system named is N2a. The data set can be described thus: Induction of neurite out growth in mouse Neuro2a cells assessed as increase in percent of cells with outgrowth at 3 uM after 48 hrs by phase contrast microscopy. Type of data set: functional. The method, boiled down:
(§2)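 Neuro 2A cells in DMEM/10% FBS, seeded at 1 × 10^4 cells per well and grown 24 h. Medium renewed, then compound added in EtOH and cells held 48 h. Scored by phase contrast microscopy: neurite-bearing means processes longer than the cell body diameter. Percent of neurite-bearing cells counted from at least 300 cells in photomicrographs of representative-density areas.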

Data set [6] concerns N2a. The data set can be described thus: Induction of neurite out growth in mouse Neuro2a cells assessed as increase in percent of cells with outgrowth at 10 uM after 48 hrs by phase contrast microscopy. Type of data set: functional. The procedure, abridged:
as §2

A short description of data set [7]: Cytotoxicity against mouse Neuro2a cells at 10 uM. Type of data set: cell-based. The following applies: n2a.
In data set [8] the test system is N2a. Kind of data set: Induction of neuronal differentiation in mouse Neuro2a cells assessed as increase in acetylcholinesterase activity at 3 uM after 48 hrs by colorimetrically. Type of data set: functional, cell-based. The method, boiled down:
(§3)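 After 48 h treatment of Neuro 2A cells, AChE production was measured per 5 × 10^4 cells. Read-out was the colorimetric rate of acetylthiocholine hydrolysis.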

For data set [9], the system named is N2a. Kind of data set: Induction of neuronal differentiation in mouse Neuro2a cells assessed as increase in acetylcholinesterase activity at 10 uM after 48 hrs by colorimetrically. It is filed as functional, cell-based. The method, boiled down: as §3

In the case of `COC1=CC(=O)C(O)=C(C[C@@]2(C)CC[C@]3(C)C(C)=CCC[C@H]3[C@H]2C)C1=O` [BOLINAQUINONE], the viability at 10 µM in the data set on HT-22 [1] was determined as 57%.

Regarding `CC1=CCC[C@H]2[C@@H](C)[C@@](C)(CC3=C(O)C(=O)C=C(N)C3=O)CC[C@]12C` [DYSIDEAMINE], the Activity result was “Dose-dependent effect” in the data set with HT-22 [2], 40% in the data set with N2a [5], 25% in the data set with N2a [6] and “Non-toxic” in data set [7]. In addition, the viability at 10 µM in the data set with HT-22 [1] was 43%. For the same compound, the outcome in the data set with HT-22 [3], with HT-22 [4], with N2a [8] and with N2a [9] was Active.
